Results as given in ChEMBL document CHEMBL1141000, “cis-Nitromethylene neonicotinoids as new nicotinic family: synthesis, structural diversity, and insecticidal evaluation of hexahydroimidazo[1,2-alpha]pyridine” (2008).
Converted amounts (≈) assume the structure as drawn.

Columns and labels:
Format in all cases: functional
Aphis craccivora [1] = test: Insecticidal activity against Aphis craccivora
Aphis craccivora [2] = test: Insecticidal activity against Aphis craccivora assessed as mortality at 500 mg/L
Nilaparvata lugens [3] = test: Insecticidal activity against imidacloprid-resistant Nilaparvata lugens
Method in brief: (§1)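 Nilaparvata lugens (brown planthopper), sensitive and imidacloprid-resistant strains tested separately, using a protocol similar to the pea aphid bioassay. Activity expressed as LC50 (mg/L).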

Nilaparvata lugens [4] = test: Insecticidal activity against imidacloprid-sensitive Nilaparvata lugens; method in brief: as §1

Row | SMILES | LC50 (Aphis craccivora [1]) [µg/mL] | Activity (Aphis craccivora [2]) [%] | LC50 (Nilaparvata lugens [3]) [µg/mL] | LC50 (Nilaparvata lugens [4]) [µg/mL]
1 | CCC1CC(O)N2CCN(Cc3ccc(Cl)nc3)C2=C1[N+](=O)[O-] (stereo unspecified) | 61 (≈ 180 µM) | 100 | – | –
2 | CC1CC(OCCCl)N2CCN(Cc3ccc(Cl)nc3)C2=C1[N+](=O)[O-] (stereo unspecified) | 74.7 (≈ 193 µM) | 100 | – | –
3 | O=[N+]([O-])C1=C2N(Cc3ccc(Cl)nc3)CCN2C(O)CC1c1ccccc1 (stereo unspecified) | – | 30 | – | –
4 | CCCOC1CC(CCC)C([N+](=O)[O-])=C2N(Cc3ccc(Cl)nc3)CCN21 (stereo unspecified) | – | 82 | – | –
5 | CC1CC(OC2CCCCC2)N2CCN(Cc3ccc(Cl)nc3)C2=C1[N+](=O)[O-] (stereo unspecified) | – | 0 | – | –
6 | CCOC1CC(C)C([N+](=O)[O-])=C2N(Cc3ccc(Cl)nc3)CCN21 (stereo unspecified) | 65.4 (≈ 185 µM) | 100 | – | –
7 | CC1CC(O)N2CCN(Cc3ccc(Cl)nc3)C2=C1[N+](=O)[O-] (stereo unspecified) | 31.5 (≈ 97 µM) | 100 | 7.36 (≈ 22.7 µM) | 20.7 (≈ 63.8 µM)
8 | CCCOC1CC(c2ccccc2)C([N+](=O)[O-])=C2N(Cc3ccc(Cl)nc3)CCN21 (stereo unspecified) | – | 45 | – | –
9 | CC1CC(OCc2ccccc2)N2CCN(Cc3ccc(Cl)nc3)C2=C1[N+](=O)[O-] (stereo unspecified) | – | 94 | – | –
10 | COC1C(C)CC([N+](=O)[O-])=C2N(Cc3ccc(Cl)nc3)CCN21 (stereo unspecified) | – | 73 | – | –
11 | CCCCC1CC(O)N2CCN(Cc3ccc(Cl)nc3)C2=C1[N+](=O)[O-] (stereo unspecified) | – | 85 | – | –
12 | CCOC1CC(C(C)C)C([N+](=O)[O-])=C2N(Cc3ccc(Cl)nc3)CCN21 (stereo unspecified) | – | 72 | – | –
13 | CC1C([N+](=O)[O-])=C2N(Cc3ccc(Cl)nc3)CCN2C(O)C1C (stereo unspecified) | – | 50 | – | –
14 | CC1(O)CCC([N+](=O)[O-])=C2N(Cc3ccc(Cl)nc3)CCN21 (stereo unspecified) | – | 90 | – | –
15 | CC(C)COC1CC(C)C([N+](=O)[O-])=C2N(Cc3ccc(Cl)nc3)CCN21 (stereo unspecified) | – | 0 | – | –
16 | CC1CC(OCCO)N2CCN(Cc3ccc(Cl)nc3)C2=C1[N+](=O)[O-] (stereo unspecified) | – | 0 | – | –
17 | CCOC1CC(c2ccccc2)C([N+](=O)[O-])=C2N(Cc3ccc(Cl)nc3)CCN21 (stereo unspecified) | – | 89 | – | –
18 | O=[N+]([O-])C1=C2N(Cc3ccc(Cl)nc3)CCN2C(O)CC1c1ccc([N+](=O)[O-])cc1 (stereo unspecified) | – | 0 | – | –
19 | COC1CC(c2ccccc2)C([N+](=O)[O-])=C2N(Cc3ccc(Cl)nc3)CCN21 (stereo unspecified) | – | 50 | – | –
20 | CCC1C([N+](=O)[O-])=C2N(Cc3ccc(Cl)nc3)CCN2C(O)C1C (stereo unspecified) | – | 0 | – | –

Row | SMILES | LC50 (Aphis craccivora [1]) [µg/mL] | Activity (Aphis craccivora [2]) [%] | LC50 (Nilaparvata lugens [3]) [µg/mL] | LC50 (Nilaparvata lugens [4]) [µg/mL]
21 | CCC(C)OC1CC(C)C([N+](=O)[O-])=C2N(Cc3ccc(Cl)nc3)CCN21 (stereo unspecified) | – | 0 | – | –
22 | CCCC1CC(OC(C)C)N2CCN(Cc3ccc(Cl)nc3)C2=C1[N+](=O)[O-] (stereo unspecified) | – | 79 | – | –
23 | CC(C)OC1CC(c2ccccc2)C([N+](=O)[O-])=C2N(Cc3ccc(Cl)nc3)CCN21 (stereo unspecified) | – | 0 | – | –
24 | CCCC1CC(OC)N2CCN(Cc3ccc(Cl)nc3)C2=C1[N+](=O)[O-] (stereo unspecified) | – | 89 | – | –
25 | O=[N+]([O-])C1=C2N(Cc3ccc(Cl)nc3)CCN2C(O)C2CCCCC12 (stereo unspecified) | – | 0 | – | –
26 | CCC1CC(OC(C)C)N2CCN(Cc3ccc(Cl)nc3)C2=C1[N+](=O)[O-] (stereo unspecified) | 88.9 (≈ 233 µM) | 100 | – | –
27 | CCCOC1CC(CC)C([N+](=O)[O-])=C2N(Cc3ccc(Cl)nc3)CCN21 (stereo unspecified) | 86.4 (≈ 227 µM) | 100 | – | –
28 | CCCC1CC(OCC)N2CCN(Cc3ccc(Cl)nc3)C2=C1[N+](=O)[O-] (stereo unspecified) | – | 95 | – | –
29 | CC1CC([N+](=O)[O-])=C2N(Cc3ccc(Cl)nc3)CCN2C1O (stereo unspecified) | – | 70 | – | –
30 | CC(C)OC1CC(C)C([N+](=O)[O-])=C2N(Cc3ccc(Cl)nc3)CCN21 (stereo unspecified) | 96.2 (≈ 262 µM) | 100 | 6.33 (≈ 17.3 µM) | 5.57 (≈ 15.2 µM)
31 | CCCCOC1CC(C)C([N+](=O)[O-])=C2N(Cc3ccc(Cl)nc3)CCN21 (stereo unspecified) | – | 58.4 | – | –
32 | CCCOC1CC(C)C([N+](=O)[O-])=C2N(Cc3ccc(Cl)nc3)CCN21 (stereo unspecified) [PAICHONGDING] | 33.7 (≈ 91.8 µM) | 100 | 7.2 (≈ 19.6 µM) | 7.35 (≈ 20 µM)
33 | CCC1CC(OC)N2CCN(Cc3ccc(Cl)nc3)C2=C1[N+](=O)[O-] (stereo unspecified) | – | 90 | 8.87 (≈ 25.1 µM) | 1.07 (≈ 3.03 µM)
34 | CCOC1CC(CC)C([N+](=O)[O-])=C2N(Cc3ccc(Cl)nc3)CCN21 (stereo unspecified) | 48.9 (≈ 133 µM) | 100 | – | –
35 | CCCC1CC(O)N2CCN(Cc3ccc(Cl)nc3)C2=C1[N+](=O)[O-] (stereo unspecified) | – | 25 | – | –
36 | CC(C)OC1C(C)CC([N+](=O)[O-])=C2N(Cc3ccc(Cl)nc3)CCN21 (stereo unspecified) | – | 67 | – | –
37 | COC1CC(C)C([N+](=O)[O-])=C2N(Cc3ccc(Cl)nc3)CCN21 (stereo unspecified) | 50 (≈ 148 µM) | 100 | – | –
38 | CC(C)C1CC(O)N2CCN(Cc3ccc(Cl)nc3)C2=C1[N+](=O)[O-] (stereo unspecified) | – | 0 | – | –
39 | O=[N+]([O-])/N=C1\NCCN1Cc1ccc(Cl)nc1 [IMIDACLOPRID] | 7.9 (≈ 30.9 µM) | 100 | 19.7 (≈ 77.2 µM) | 0.14 (≈ 0.548 µM)
40 | C=CCOC1CC(C)C([N+](=O)[O-])=C2N(Cc3ccc(Cl)nc3)CCN21 (stereo unspecified) | – | 100 | – | –
